From ChEMBL document CHEMBL2163224, “In silico discovery of a compound with nanomolar affinity to antithrombin causing partial activation and increased heparin affinity” (J Med Chem, 2012)
The source made the active and inactive calls. The calls are words filed in the database; no cut-off is given here.

Legend:
Homo sapiens [1] = species: Homo sapiens; test: Activation of antithrombin L99F mutant in type 2 antithrombin deficiency patient plasma assessed as inhibition of S-2238 hydrolysis at 148 uM incubated for 5 mins in presence of 1 uM unfractionated heparin (reference value: 33.22 +/- 2.93%); format: cell-free; set-up: scale not given: the % may be the effect or the level left
Homo sapiens [2] = species: Homo sapiens; test: Activation of purified human antithrombin-high affinity heparin interaction assessed as antithrombin-mediated inhibition of thrombin by measuring as second order association rate constant for chromogenic substrate hydrolysis at 1 uM by microplate reader based assay
[3] = Activation of purified human antithrombin-unfractionated heparin interaction assessed as change in antithrombin intrinsic fluorescence by fluorescence spectrophotometry
Method in brief: (§1)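 Antithrombin intrinsic fluorescence emission at 340 nm titrated with UFH (alone or after antithrombin preincubation with 37 μM compound) at room temperature, I = 0.15, 20 mM NaPO4, 100 mM NaCl, 0.1 mM EDTA, 0.1% PEG 8000, pH 7.4. Each point averaged from 100 readings at 1 s intervals; Kd obtained by data fitting.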

Homo sapiens [4] = species: Homo sapiens; test: Activation of antithrombin in healthy human plasma assessed as inhibition of S-2238 hydrolysis at 148 uM incubated for 5 mins in presence of 1 uM unfractionated heparin; format: cell-free; set-up: scale not given: the % may be the effect or the level left
Homo sapiens [5] = species: Homo sapiens; test: Activation of citrullinated human antithrombin-mediated inhibition of factor 10a assessed as chromogenic substrate hydrolysis at 14.8 uM in presence of rabbit skeletal muscle […]; set-up: scale not given: the % may be the effect or the level left
Method in brief: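 Plasma-purified antithrombin (1 mg/mL) incubated with rabbit skeletal muscle PAD IV (50:1 molar ratio antithrombin/PAD) ± 14.8 μM compound in 100 mM Tris-HCl, 5 mM CaCl2, pH 7.4, 37 °C, 15 min; stopped with 50 mM EDTA. Residual anti-FXa activity by chromogenic assay with heparin, bovine FXa, S-2765, A405. Two experiments in triplicate, % of antithrombin alone.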

Homo sapiens [6] = species: Homo sapiens; test: Activation of purified human antithrombin-low affinity heparin interaction assessed as antithrombin-mediated inhibition of factor 10a by measuring as second order association rate constant for chromogenic substrate hydrolysis at 1 uM by microplate reader based assay
Homo sapiens [7] = species: Homo sapiens; test: Activation of purified human antithrombin-low affinity heparin interaction assessed as antithrombin-mediated inhibition of thrombin by measuring as second order association rate constant for chromogenic substrate hydrolysis at 1 uM by microplate reader based assay
Homo sapiens [8] = species: Homo sapiens; test: Induction of conformational changes in purified human antithrombin assessed as induction of transition latent conformation up to 14.8 uM at 37 or 42 degC incubated for 2 days in absence of urea by native PAGE
Method in brief: (§2)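 Antithrombin incubated with compound up to 14.8 μM at 37 or 42 °C for 2 days; latent form and polymers assessed by immunoelectrophoresis on 8% (w/v) nondenaturing PAGE with or without 7 M urea.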

Homo sapiens [9] = species: Homo sapiens; test: Activation of purified human antithrombin-high affinity heparin interaction assessed as antithrombin-mediated inhibition of factor 10a by measuring as second order association rate constant for chromogenic substrate hydrolysis at 1 uM by microplate reader based assay
Homo sapiens [10] = species: Homo sapiens; test: Activation of purified human antithrombin-mediated inhibition of factor 10a assessed as second order association rate constant for chromogenic substrate hydrolysis by microplate reader based assay
[11] = Binding affinity to purified human antithrombin at 128 uM by isothermal titration calorimetry
Homo sapiens [12] = species: Homo sapiens; test: Induction of conformational changes in purified human antithrombin assessed as induction of antithrombin polymer formation up to 14.8 uM at 37 or 42 degC incubated for 2 days in presence of urea by native PAGE; method in brief: as §2
Homo sapiens [13] = species: Homo sapiens; test: Activation of antithrombin in healthy human plasma assessed as inhibition of S-2238 hydrolysis at 148 uM incubated for 5 mins in presence of mouse Py-4-1 cells; format: cell-free; set-up: scale not given: the % may be the effect or the level left
Homo sapiens [14] = species: Homo sapiens; test: Induction of conformational changes in purified human antithrombin assessed as induction of transition latent conformation up to 14.8 uM at 37 or 42 degC incubated for 2 days in presence of urea by native PAGE; method in brief: as §2
Homo sapiens [15] = species: Homo sapiens; test: Activation of purified human antithrombin-mediated inhibition of thrombin assessed as second order association rate constant for chromogenic substrate hydrolysis by microplate reader based assay
Homo sapiens [16] = species: Homo sapiens; test: Activation of antithrombin L99F mutant in type 2 antithrombin deficiency patient plasma assessed as inhibition of S-2238 hydrolysis at 148 uM incubated for 5 mins in presence of mouse Py-4-1 cells (reference value: 33.22 +/- 2.93%); format: cell-free; set-up: scale not given: the % may be the effect or the level left
[17] = target: T1, Antithrombin (Homo sapiens) (UniProt Q15950); test: Activation of purified human antithrombin-unfractionated heparin assessed as change in antithrombin intrinsic fluorescence at 37 uM by fluorescence spectrophotometry relative to untreated heparin control; method in brief: as §1
T1 sequence (whole entry): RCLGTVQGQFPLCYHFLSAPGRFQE

Homo sapiens [18] = species: Homo sapiens; test: Induction of conformational changes in purified human antithrombin assessed as induction of antithrombin polymer formation up to 14.8 uM at 37 or 42 degC incubated for 2 days in absence of urea by native PAGE; method in brief: as §2
[19] = Binding affinity to purified human antithrombin at 64 uM in presence of 37 uM d-myo-inositol 3,4,5,6-tetrakisphosphate by isothermal titration calorimetry
[20] = Binding affinity to purified human antithrombin at 64 uM by isothermal titration calorimetry

Activity (Homo sapiens [1]) | K (Homo sapiens [2]) | Kd [3] | Activity (Homo sapiens [4]) | Activity (Homo sapiens [5]) | K (Homo sapiens [6]) | K (Homo sapiens [7]) | Activity (Homo sapiens [8]) | K (Homo sapiens [9]) | K (Homo sapiens [10]) | Kd [11] | Activity (Homo sapiens [12]) | Activity (Homo sapiens [13]) | Activity (Homo sapiens [14]) | K (Homo sapiens [15]) | Activity (Homo sapiens [16]) | fold change (FC) [17] | Activity (Homo sapiens [18]) | Kd [19] | Kd [20] | SMILES
40% | 3.28 µM⁻¹ s⁻¹ | 45 nM | 97.3% | 30% | 0.087 µM⁻¹ s⁻¹ | 0.683 µM⁻¹ s⁻¹ | inactive | 2.28 µM⁻¹ s⁻¹ | 0.012 µM⁻¹ s⁻¹ | 45 nM | inactive | 101% | inactive | 0.023 µM⁻¹ s⁻¹ | 37.2% | 2.3 | inactive |  |  | O=P(O)(O)O[C@@H]1[C@@H](OP(=O)(O)O)[C@H](OP(=O)(O)O)[C@@H](O)[C@@H](O)[C@H]1OP(=O)(O)O
 |  |  |  |  |  |  |  |  |  |  |  |  |  |  |  |  |  | 18.8 nM | 273 nM | CO[C@H]1O[C@H](COS(=O)(=O)O)[C@@H](O[C@@H]2O[C@@H](C(=O)O)[C@@H](O[C@H]3O[C@H](COS(=O)(=O)O)[C@@H](O[C@@H]4O[C@H](C(=O)O)[C@@H](O[C@H]5O[C@H](COS(=O)(=O)O)[C@@H](O)[C@H](O)[C@H]5NS(=O)(=O)O)[C@H](O)[C@H]4O)[C@H](OS(=O)(=O)O)[C@H]3NS(=O)(=O)O)[C@H](O)[C@H]2OS(=O)(=O)O)[C@H](O)[C@H]1NS(=O)(=O)O [FONDAPARINUX SODIUM]
